# Data from PMC4101349 (Translational Oncology, 2014).
# Key:
# A549 cells = assay: Alamar Blue cytotoxicity assay, A549; assay type: cell-based; settings: Homo sapiens, A549, 72 h, read-out: IC50 (50% inhibition of cell growth)
# Outline: (§1)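 Cells were seeded at 3000 per well and incubated overnight at 37°C. They were then exposed for 72 h to a range of test compound concentrations, alone or combined with a PI3K inhibitor. Alamar Blue was added for 6 h and absorbance read at 570 and 600 nm. IC50 was derived by the median-effect principle, as mean ± SD of three independent experiments. A549 was kept in DMEM; other lines in RPMI 1640 with 10% FBS, at 37°C and 5% CO2.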
# [1] = Complete blood profile in treated mice; assay type: in vivo, BALB/c nude mice; settings: 10th day
# Outline: (§2)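 Male BALB/c nude mice, six weeks old, received vehicle, test compound, PI3K inhibitor, or both. The test compound was given at 5 mg/kg i.v. on days 0, 2, 4, 6 and 8; the inhibitor at 40 mg/kg i.p. daily. Vehicle was 0.9% saline with 8% DMSO, 6% Tween-80 and 16% cremophor. Hematological and serum biochemical parameters were measured 1 day after the last i.v. injection.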
# H460 cells [2] = assay: Alamar Blue cytotoxicity assay, H460; assay type: cell-based; settings: Homo sapiens, NCI-H460, 72 h, read-out: IC50 (50% inhibition of cell growth)
# Outline: as §1
# [3] = tested on: DNA repair proteins (Mre11, Nbs1, pNbs1, Rad50, Rad51, FANCD2); assay: Western blot of DNA repair proteins in lung cancer cells; assay type: cell-based, human; settings: LY294002 40 μM with 20 μM BO-1509, 24 hours; H460, A549, PC9, PC9/gef B4
# Outline: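 H460, A549, PC9 and PC9/gef B4 cells were treated for 24 h with 10-80 μM test compound. Alternatively, they received 20 μM test compound and/or 40 μM PI3K inhibitor for 24 h. Lysates in electrophoresis sample buffer were run on SDS-PAGE and transferred to PVDF. Membranes took primary antibodies overnight at 4°C and HRP secondary antibody for 1 h at room temperature. Detection was by chemiluminescence, with β-actin as loading control.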
# H460 cells [4] = assay: H460 xenograft: histopathology of tumor; assay type: in vivo, BALB/c nude mice; settings: H460-xenografted mice; 29th day; histopathologic examination
# Outline: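 Nude mice were inoculated s.c. in the flank with H460 cells (approximately 3 × 10^6 to 5 × 10^6 in 100 μl PBS). Dosing began at about 100 mm3: test compound 5 mg/kg i.v. every other day ×5, PI3K inhibitor 40 mg/kg i.p. daily, or both. Tumors were taken 24 h after the final treatment for cleaved caspase-3 immunohistochemistry. Lungs were taken 29 days after transplantation for H&E histology.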
# [5] = Blood enzymes / biochemical parameters in treated mice; assay type: in vivo; settings: 10th day; BALB/c nude mice; mean ± SD
# Outline: as §2
# PC9/gef B4 cells [6] = assay: Mouse xenograft model, PC9/gef B4; assay type: in vivo, BALB/c nude mice; settings: PC9/gef B4-xenografted mice; LY294002 40 mg/kg i.p. daily
# Outline: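 PC9/gef B4 cells were implanted s.c. in the flank of male BALB/c nude mice, six weeks old. At about 70 mm3, mice were randomized into four groups: vehicle, test compound 5 mg/kg i.v. every other day ×5, PI3K inhibitor by daily i.p. injection, or the combination. Vehicle was saline with 8% DMSO, 6% Tween-80 and 16% cremophor. Caliper tumor volume was calculated as (length × width²)/2.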
# PC9 cells = assay: Alamar Blue cytotoxicity assay, PC9; assay type: cell-based; settings: Homo sapiens, PC-9, 72 h, read-out: IC50 (50% inhibition of cell growth)
# Outline: as §1
# PC9/gef B4 cells [7] = assay: Alamar Blue cytotoxicity assay, PC9/gef B4; assay type: cell-based; settings: Homo sapiens, 72 h, read-out: IC50 (50% inhibition of cell growth)
# Outline: as §1
# [8] = tested on: H460, A549, PC9, or PC9/gef B4 cells; assay: Mouse xenograft models, suppression of tumor growth; assay type: in vivo, BALB/c nude mice; settings: H460, A549, PC9, PC9/gef B4 xenografts; BO-1509 5 mg/kg i.v. every other day times five; LY294002 40 mg/kg i.p. daily
compound,measurement,setting,value
"O=c1cc(N2CCOCC2)oc2c(-c3ccccc3)cccc12 [LY294002, 2-(4-morpholinyl)-8-phenyl-4H-1-benzopyran-4-one]",IC50,A549 cells,28.4 ± 4.3 µM
same,Basophils,"[1]; BALB/c nude mice, mean ± SD",0.07 ± 0.00 10^3/μl
same,Eosinophils,"[1]; BALB/c nude mice, mean ± SD",0.06 ± 0.01 10^3/μl
same,Hematocrit,"[1]; BALB/c nude mice, mean ± SD",54.1 ± 0.70%
same,Hemoglobin,"[1]; BALB/c nude mice, mean ± SD",16.25 ± 0.10 g/dL
same,Lymphocytes,"[1]; BALB/c nude mice, mean ± SD",0.81 ± 0.10 10^3/μl
same,Mean cell hemoglobin,"[1]; BALB/c nude mice, mean ± SD",15.40 ± 0.09 pg
same,Mean cell volume,"[1]; BALB/c nude mice, mean ± SD",51.5 ± 0.30 fL
same,Mean corpuscular hemoglobin concentration,"[1]; BALB/c nude mice, mean ± SD",29.90 ± 0.30 g/dL
same,Monocytes,"[1]; BALB/c nude mice, mean ± SD",0.15 ± 0.05 10^3/μl
same,Neutrophils,"[1]; BALB/c nude mice, mean ± SD",1.27 ± 0.10 10^3/μl
same,Platelets,"[1]; BALB/c nude mice, mean ± SD",783 ± 86 10^3/μl
same,RBC distribution width,"[1]; BALB/c nude mice, mean ± SD",20.90 ± 1.00%
same,RBCs,"[1]; BALB/c nude mice, mean ± SD",10.53 ± 0.10 10^6/μl
same,WBCs,"[1]; BALB/c nude mice, mean ± SD",2.37 ± 0.20 10^3/μl
same,decrease of RBC count and hemoglobin concentration,[1]; treated mice versus control,minimal changes
same,IC50,H460 cells [2],111 ± 15.1 µM
same,BO-1509-induced increase in pNbs1 and Rad51,[3],suppressed
same,metastasis in the lungs,H460 cells [4],80%
same,AST,[5],75.6 ± 17.8 U/l
same,Alanine aminotransferase,[5],31.6 ± 2.5 U/l
same,Blood urea nitrogen,[5],25.0 ± 5.8 mg/dL
same,Glucose (GLU-P),[5],172 ± 23 mg/dL
same,LDH,[5],463 ± 117 U/l
same,suppression of the tumor burden,PC9/gef B4 cells [6],~40%
same,IC50,PC9 cells,56.9 ± 1.1 µM
same,IC50,PC9/gef B4 cells [7],31.3 ± 3.8 µM
same,suppression of the tumor burden,[8],limited
